Measured values as given in ChEMBL document CHEMBL1275389, “In vivo characterization of a dual adenosine A2A/A1 receptor antagonist in animal models of Parkinson's disease” (J Med Chem, 2010).
One block for each molecule: values may come before it. Activity calls are given as the source filed them. No cut-off for these calls is given here.

Legend:
Callithrix jacchus [1] = test: Inhibition of MPTP-induced motor disabilities in Callithrix jacchus at 12 mg/kg, po measured every 5 mins […]; format: functional, organism-based; set-up: dose 12 mg/kg
How it was run: (§1)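 MPTP-treated marmosets were dosed orally with vehicle, L-DOPA (12 mg/kg) or test compound (0.1/0.3, 1.0, 10, 50 mg/kg). Parkinsonian motor disability was scored out to 6 h. Eight animals per group. Analysis used a Friedman nonparametric repeated-measures ANOVA with Dunn's test.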

Callithrix jacchus [2] = test: Toxicity in Callithrix jacchus assessed as induction of dyskinesia at 12 mg/kg, po measured for 10 mins every 30 mins […]; format: organism-based; set-up: dose 12 mg/kg, route oral; settings: marmoset, in vivo
How it was run: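 MPTP-treated marmosets received vehicle, L-DOPA (12 mg/kg po) or oral test compound (0.1, 1.0, 10, 50 mg/kg). Dyskinesias (involuntary movements) were scored out to 4 h. Eight animals per group. Analysis used a Friedman test followed by Dunn's comparison.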

Rattus norvegicus [3] = test: Reversal of haloperidol-induced catalepsy in Sprague-Dawley rat at 1 mg/kg, po administered 30 mins after haloperidol challenge measured for 180 seconds after 4 hrs; format: functional, organism-based; set-up: dose 1 mg/kg
How it was run: (§2)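 Haloperidol-treated rats (1 mg/kg sc) were dosed orally with test compound (0, 1, 10 mg/kg) or L-DOPA 200 mg/kg plus benserazide 50 mg/kg. Time to descend from the bar (max 180 s) was measured at 15 min, 1 h, 2 h and 4 h after dosing. n = 10 rats; Dunnett's test versus haloperidol + vehicle.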

Mus musculus [4] = test: Reversal of reserpine-induced akinesia in po dosed CF1 mouse administered 18 hrs after reserpine challenge measured for 30 mins after 60 mins; settings: read-out: MED
[5] = Cmax in Sprague-Dawley rat plasma at 10 mg/kg, po; format: ADME, organism-based; set-up: dose 10 mg/kg, route oral
How it was run: (§3)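 Fasted male Sprague-Dawley rats received one oral dose of 10 mg/kg as a solution in 0.5% methylcellulose. For bioavailability, a separate iv dose of 2 mg/kg was given in 10% solutol. Discrete blood samples were taken by orbital sinus puncture from 3–4 rats per time point. Plasma was acetonitrile-precipitated and measured by LC-MS/MS (LOQ 0.7-2 ng/mL). Parameters came from noncompartmental analysis.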

[6] = Oral bioavailability in Sprague-Dawley rat at 10 mg/kg; format: ADME, organism-based; settings: in vivo; how it was run: as §3
[7] = Half life in cynomolgus monkey at 10 mg/kg, po; format: ADME, organism-based, Macaca fascicularis; set-up: dose 10 mg/kg, route oral; settings: in vivo
How it was run: (§4)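 Fasted male and female cynomolgus monkeys received one oral dose of 10 mg/kg as a solution in 0.5% methylcellulose. For bioavailability, a separate iv dose of 1 mg/kg was given in 10% solutol. Serial blood was drawn by venipuncture. Plasma was acetonitrile-precipitated and measured by LC-MS/MS (LOQ 0.7-2 ng/mL). Noncompartmental analysis was applied to individual plasma concentrations.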

Mus musculus [8] = test: Reversal of reserpine-induced akinesia in CF1 mouse at 30 mg/kg, po administered 18 hrs after reserpine challenge measured for 30 mins after 60 mins
[9] = Oral bioavailability in cynomolgus monkey at 10 mg/kg; format: ADME, organism-based, Macaca fascicularis; settings: in vivo; how it was run: as §4
Mus musculus [10] = test: Reversal of haloperidol-induced catalepsy in BALB/c mouse at 1 mg/kg, po administered 30 mins after haloperidol challenge measured for 60 seconds after 4 hrs; format: functional, organism-based; set-up: dose 1 mg/kg
How it was run: (§5)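 Fasted male BALB/c mice received haloperidol (1 mg/kg sc) and were then dosed orally with test compound (0, 1, 3 mg/kg in 0.5% methylcellulose), reference A2A antagonist (5 mg/kg) or vehicle. Bar catalepsy (max 60 s) was measured repeatedly at 15 min, 1 h, 2 h and 4 h after dosing. Mean ± SEM, n = 12; Dunnett's test.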

Rattus norvegicus [11] = test: Reversal of haloperidol-induced catalepsy in po dosed Sprague-Dawley rat administered 30 mins after haloperidol challenge measured for 180 seconds after 1 hr; format: functional
How it was run: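 Sprague-Dawley rats received haloperidol (1 mg/kg sc). Oral test compound (0.01-30.0 mg/kg), L-DOPA/carbidopa (200:50 mg/kg) or vehicle followed, as in the mouse protocol. Time to descend from the bar was recorded (max 180 s). Mean ± SEM, n = 10-16 rats per group.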

[12] = Cmax in Sprague-Dawley rat brain at 10 mg/kg, po; format: ADME, organism-based; set-up: dose 10 mg/kg, route oral
How it was run: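 Tissue distribution study: fasted male Sprague-Dawley rats were given 10 mg/kg orally in 0.5% methylcellulose. Four rats per time point were euthanized to collect brain. Brains were weighed, homogenized in methanol, and the extract evaporated and reconstituted in mobile phase for LC-MS/MS.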

Adenosine receptor A1 = molecular target: T1, Adenosine receptor A1 (Homo sapiens, UniProt P30542); test: Antagonist activity at adenosine A1 receptor; format: functional
T1 sequence (P30542 whole entry): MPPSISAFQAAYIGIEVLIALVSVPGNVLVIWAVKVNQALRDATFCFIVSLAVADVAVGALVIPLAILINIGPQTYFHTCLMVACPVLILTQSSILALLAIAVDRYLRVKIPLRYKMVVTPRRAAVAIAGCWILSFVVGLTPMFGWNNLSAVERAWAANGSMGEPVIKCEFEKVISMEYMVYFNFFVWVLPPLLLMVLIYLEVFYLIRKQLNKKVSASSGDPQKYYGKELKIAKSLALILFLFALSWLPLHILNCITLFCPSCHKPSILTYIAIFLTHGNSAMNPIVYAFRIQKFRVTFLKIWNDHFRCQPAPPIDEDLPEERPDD

Callithrix jacchus [13] = test: Inhibition of MPTP-induced motor disabilities in Callithrix jacchus at 1 mg/kg, po measured every 5 mins […]; format: functional, organism-based; set-up: dose 1 mg/kg; how it was run: as §1
Rattus norvegicus [14] = test: Potentiation of L-dopa-induced rotational behavior in unilaterally 6-hydroxydopamine-lesioned po dosed Sprague-Dawley rat pretreated 30 mins before L-dopa challenge measured for 120 mins in presence of carbidopa; format: functional, organism-based
How it was run: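 6-OHDA (12 μg) was microinjected unilaterally into the medial forebrain bundle. Six weeks later rats got L-DOPA (10 mg/kg po, with carbidopa 2.5 mg/kg sc) alone or together with oral test compound (0.1, 1.0, 3.0, 10 mg/kg). Contralateral 360° turns were counted by an optical sensor during the 2 h before and after L-DOPA. Mean ± SEM, n = 16 rats; Tukey's test versus L-DOPA + vehicle.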

Mus musculus [15] = test: Reversal of haloperidol-induced catalepsy in po dosed BALB/c mouse administered 30 mins after haloperidol challenge measured for 60 seconds after 1 hr; format: functional
How it was run: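 Fasted male BALB/c mice (18-23 g) received haloperidol 1 mg/kg sc (in 0.3% tartaric acid/0.9% saline). Test compound was given orally in 0.5% methylcellulose (0.01-10 mg/kg) 30 min later. L-DOPA 300 mg/kg plus carbidopa 75 mg/kg served as positive control. Groups were randomized and testing was blind. At 1 h, forepaws were placed on a bar 3.5 cm high and time on the bar was recorded (max 60 s). n = 9-11; Dunnett's test.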

[16] = Ratio of drug level in brain to plasma in Sprague-Dawley rat at 10 mg/kg, po; format: ADME, organism-based; set-up: dose 10 mg/kg, route oral
How it was run: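 Fasted male Sprague-Dawley rats were given 10 mg/kg orally as a solution in 0.5% methylcellulose. At each time point four rats were euthanized for blood, plasma and brain. Brain was homogenized in methanol, and the extract was dried and reconstituted in mobile phase. Plasma was precipitated with acetonitrile. Both were quantified by LC-MS/MS.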

Rattus norvegicus [17] = test: Reversal of haloperidol-induced catalepsy in Sprague-Dawley rat at 10 mg/kg, po administered 30 mins after haloperidol challenge measured for 180 seconds after 4 hrs; format: functional, organism-based; set-up: dose 10 mg/kg; how it was run: as §2
Mus musculus [18] = test: Reversal of haloperidol-induced catalepsy in BALB/c mouse at 3 mg/kg, po administered 30 mins after haloperidol challenge measured for 60 seconds after 4 hrs; format: functional, organism-based; set-up: dose 3 mg/kg; how it was run: as §5
Mus musculus [19] = test: Reversal of reserpine-induced akinesia in CF1 mouse at 10 mg/kg, po administered 18 hrs before reserpine challenge measured for 30 mins after 60 mins; format: functional, organism-based; set-up: dose 10 mg/kg; settings: in the assay text read “18 hrs after reserpine challenge” for “18 hrs before reserpine challenge”
How it was run: (§6)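 Mice were pretreated with reserpine (0.6 mg/kg sc) 18 h before testing. They were dosed orally with test compound (0.10, 1.0, 10.0, 30.0 mg/kg) or vehicle. Locomotion was recorded 60 min after dosing as total distance traveled (cm) over a 30 min period. Mean ± SEM, n = 10-12 per group; Hochberg test versus reserpine + vehicle.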

Mus musculus [20] = test: Reversal of reserpine-induced akinesia in CF1 mouse at 1 mg/kg, po administered 18 hrs before reserpine challenge measured for 30 mins after 60 mins; format: functional, organism-based; set-up: dose 1 mg/kg; settings: in the assay text read “18 hrs after reserpine challenge” for “18 hrs before reserpine challenge”; how it was run: as §6
Callithrix jacchus [21] = test: Inhibition of MPTP-induced motor disabilities in Callithrix jacchus at 10 mg/kg, po measured every 5 mins for 6 hrs; format: functional, organism-based; set-up: dose 10 mg/kg; how it was run: as §1
[22] = Cmax in BALB/c mouse plasma at 10 mg/kg, po; format: ADME, organism-based; set-up: dose 10 mg/kg, route oral
How it was run: as §3, with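 “BALB/c mice” for “Sprague-Dawley rats”, “cardiac” for “orbital sinus”, “animals” for “rats”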

[23] = Half life in Sprague-Dawley rat at 10 mg/kg, po; format: ADME, organism-based; set-up: dose 10 mg/kg, route oral; settings: in vivo; how it was run: as §3
[24] = Cmax in cynomolgus monkey plasma at 10 mg/kg, po; format: ADME, organism-based, Macaca fascicularis; set-up: dose 10 mg/kg, route oral; how it was run: as §4
Rattus norvegicus [25] = test: Inhibition of 6-hydroxydopamine-induced rotational behavior in Sprague-Dawley rat at 0.1 to 10 mg/kg, po measured for 120 mins; format: functional; settings: 2 h, dose mg/kg 0.1-10, read-out: MED
How it was run: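 Rats received 6-OHDA (12 μg) unilaterally into the medial forebrain bundle. Six weeks later they were dosed orally with test compound alone (0.1, 1.0, 3.0, 10 mg/kg). Rotation was tracked by an optical sensor tethered to an automated system, with one count per 360° turn. Readout was mean ± SEM total contralateral rotations over 2 h, n = 16 per group.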

Callithrix jacchus [26] = test: Inhibition of MPTP-induced motor disabilities in Callithrix jacchus at 50 mg/kg, po measured every 5 mins for 6 hrs; format: functional, organism-based; set-up: dose 50 mg/kg; how it was run: as §1
Adenosine receptor A2a = Adenosine receptor A2a (Homo sapiens, UniProt P29274); test: Antagonist activity at adenosine A2A receptor; format: functional
Sequence of Adenosine receptor A2a (P29274 whole entry): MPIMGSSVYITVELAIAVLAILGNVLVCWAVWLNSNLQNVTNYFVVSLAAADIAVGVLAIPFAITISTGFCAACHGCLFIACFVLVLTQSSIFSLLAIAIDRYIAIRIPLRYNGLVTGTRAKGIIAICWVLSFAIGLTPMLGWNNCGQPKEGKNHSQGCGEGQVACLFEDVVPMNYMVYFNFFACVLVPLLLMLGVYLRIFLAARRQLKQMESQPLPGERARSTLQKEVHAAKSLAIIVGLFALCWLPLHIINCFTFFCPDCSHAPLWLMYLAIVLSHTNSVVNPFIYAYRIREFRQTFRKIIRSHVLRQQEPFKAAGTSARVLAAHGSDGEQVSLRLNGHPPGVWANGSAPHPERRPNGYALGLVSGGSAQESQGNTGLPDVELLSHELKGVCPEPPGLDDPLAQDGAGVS

[27] = Oral bioavailability in BALB/c mouse at 10 mg/kg; format: ADME, organism-based; settings: in vivo
How it was run: as §3, with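 “BALB/c mice” for “Sprague-Dawley rats”, “cardiac” for “orbital sinus”, “animals” for “rats”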

[28] = Half life in BALB/c mouse at 10 mg/kg, po; format: ADME, organism-based; set-up: dose 10 mg/kg, route oral; settings: in vivo
How it was run: as §3, with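 “BALB/c mice” for “Sprague-Dawley rats”, “cardiac” for “orbital sinus”, “animals” for “rats”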

Compound: N[C@@H](Cc1ccc(O)c(O)c1)C(=O)O [LEVODOPA]
inhibition (Callithrix jacchus [1]): Active
Activity (Callithrix jacchus [2]): Toxic

Cmax [5]: 1260 nM
bioavailability [6]: 64%
half-life [7]: 3.2 h
bioavailability [9]: 39%
Cmax [12]: 3550 nM
Ki (Adenosine receptor A1): 17 nM
Kp [16]: 3
Cmax [22]: 655 nM
half-life [23]: 1.6 h
Cmax [24]: 626 nM
Ki (Adenosine receptor A2a): 4.1 nM
bioavailability [27]: 100%
half-life [28]: 0.8 h
Compound: Cl.Cl.Nc1nc(-c2ccccc2)c2c(n1)-c1cc(CN3CCCC3)ccc1C2=O
Activity (Rattus norvegicus [3]): Active
minimal effective dose (Mus musculus [4]): 1 mg/kg
Activity (Mus musculus [8]): Active
Activity (Mus musculus [10]): Active
Activity (Rattus norvegicus [11]): Dose-dependent effect
ED50 (Rattus norvegicus [11]): 0.48 mg/kg
minimal effective dose (Rattus norvegicus [11]; read-out: MED): 1 mg/kg
Activity (Callithrix jacchus [13]): Active
Activity (Rattus norvegicus [14]): Dose-dependent effect
Activity (Mus musculus [15]): Dose-dependent effect
ED50 (Mus musculus [15]; Mus musculus, BALB/c, po): 0.17 mg/kg
minimal effective dose (Mus musculus [15]; Mus musculus, BALB/c, po, read-out: MED): 1 mg/kg
Activity (Rattus norvegicus [17]): Active
Activity (Mus musculus [18]): Active
Activity (Mus musculus [19]): Active
Activity (Mus musculus [20]): Active
Activity (Callithrix jacchus [21]): Active
minimal effective dose (Rattus norvegicus [25]): 1 mg/kg
Activity (Callithrix jacchus [26]): Active

Compound: CCn1c(=O)c2c(nc(/C=C/c3ccc(OC)c(OC)c3)n2C)n(CC)c1=O [ISTRADEFYLLINE]
Activity (Mus musculus [10]): Active
MRC (Mus musculus [15]): 1 mg/kg
ED50 (Mus musculus [15]; Mus musculus, BALB/c, po): 0.14 mg/kg
Activity (Mus musculus [18]): Active
